Data set [1] deals with RAW264.7. The experiment in a line: Downregulation of iNOS in LPS-induced mouse RAW264.7 cells at 2.5 uM by Western blot analysis. It counts as functional, cell-based. Put shortly: (§1)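 Western blot in RAW264.7 cells treated with compound under LPS (1 μg/mL) stimulation. Cells lysed in 1% RIPA and protein quantified by BCA. SDS-PAGE, PVDF transfer, 5% skim milk block for 2 h at 25 °C, primary antibody 12 h at 4 °C, then secondary at room temperature.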

The subject of data set [2] is RAW264.7. The experiment in a line: Downregulation of total NF-kappaB level in LPS-induced mouse RAW264.7 cells at 1.25 to 5 uM by Western blot analysis. In kind it is functional, cell-based. A digest of the protocol:
as §1

Data set [3] concerns RAW264.7. The experiment in a line: Downregulation of COX-2 in LPS-induced mouse RAW264.7 cells at 2.5 uM by Western blot analysis. In kind it is functional, cell-based. Put shortly: as §1
(Immunoblotting shows a protein as a band on a membrane.)

Data set [4] relates to RAW264.7. The experiment in a line: Inhibition of NF-kappaB in LPS-induced mouse RAW264.7 cells assessed as decrease in STAT3 phosphorylation at 1.25 to 5 uM by Western blot analysis. It counts as cell-based. Put shortly: as §1
Data set [5] has as its system RAW264.7. The data set can be described thus: Inhibition of ERK phosphorylation in LPS-induced mouse RAW264.7 cells at 1.25 to 5 uM incubated with compound for 1 hr followed by LPS stimulation measured after 4 hrs by Western blot analysis. It counts as cell-based. A digest of the protocol: (§2)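 Western blot of MAPK phosphorylation in RAW264.7 cells. Cells pretreated with or without compound (1.25, 2.5, 5.0 μM) for 1 h, then LPS (0.1 μg/mL) for 4 h. Lysed in 1% RIPA, BCA protein assay, SDS-PAGE, PVDF, milk block 2 h at 25 °C, primary antibody 12 h at 4 °C, then secondary at room temperature.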

In data set [6] the test system is RAW264.7. The data set can be described thus: Inhibition of JNK phosphorylation in LPS-induced mouse RAW264.7 cells at 1.25 to 5 uM incubated with compound for 1 hr followed by LPS stimulation measured after 4 hrs by Western blot analysis. It counts as cell-based. A digest of the protocol: as §2
The target of data set [7] is Transcription factor p65 (Mus musculus) (UniProt Q04207). The data set can be described thus: Inhibition of LPS-induced NF-kB p65 nuclear translocation in mouse RAW264.7 cells at 1.25 to 5 uM by Western blot analysis. It counts as cell-based. Put shortly:
as §1

For data set [8], the system named is RAW264.7. The data set can be described thus: Antiinflammatory activity in mouse RAW264.7 cells assessed as inhibition of LPS-induced NO production after 18 hrs by Griess assay. In kind it is functional, cell-based. Conditions: RAW264.7, 18 h. A digest of the protocol:
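RAW264.7 murine macrophages (DMEM, 10% FBS, pen-strep, 37 °C, 5% CO2) seeded 6 × 10^4 cells/well for 18 h. Compound added with 1 μg/mL LPS for 18 h. Supernatant nitrite read with Griess reagent (10 min, OD 540 nm). Inhibition relative to DMSO-only control. L-NMMA as positive control. IC50 is mean ± SD of three independent experiments.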

In data set [9] the target is MAP kinase p38 (Mus musculus) (UniProt P47811+O08911+Q9WUI1+Q9Z1B7). The experiment in a line: Inhibition of p38 phosphorylation in LPS-induced mouse RAW264.7 cells at 1.25 to 5 uM incubated with compound for 1 hr followed by LPS stimulation measured after 4 hrs by Western blot analysis. In kind it is cell-based. A digest of the protocol: as §2
Data set [10] deals with RAW264.7. The experiment in a line: Cytotoxicity against LPS-induced mouse RAW264.7 cells assessed as reduction in cell viability at 6.25 uM after 18 hrs by MTT assay. It counts as cell-based. Conditions: raw264.7, 18 h. Put shortly:
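RAW264.7 cells were seeded at 5 × 10^3/well for 18 h, then exposed to compound at various concentrations with or without LPS (1.0 μg/mL) for 18 h. MTT (5 mg/mL, 20 μL) added for 4 h. Formazan dissolved in DMSO and read at 570 nm. Viability is relative to the DMSO-only control, set as 100%.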
For orientation: Tetrazolium dyes change colour on reduction, which living cells bring about.

Molecules are shown by their SMILES. pIC50: −log10 of the molar value. Active and inactive are the calls of the source. The calls are words filed in the database; no cut-off is given here.

Chain of Transcription factor p65 (Mus musculus) (Q04207 whole entry): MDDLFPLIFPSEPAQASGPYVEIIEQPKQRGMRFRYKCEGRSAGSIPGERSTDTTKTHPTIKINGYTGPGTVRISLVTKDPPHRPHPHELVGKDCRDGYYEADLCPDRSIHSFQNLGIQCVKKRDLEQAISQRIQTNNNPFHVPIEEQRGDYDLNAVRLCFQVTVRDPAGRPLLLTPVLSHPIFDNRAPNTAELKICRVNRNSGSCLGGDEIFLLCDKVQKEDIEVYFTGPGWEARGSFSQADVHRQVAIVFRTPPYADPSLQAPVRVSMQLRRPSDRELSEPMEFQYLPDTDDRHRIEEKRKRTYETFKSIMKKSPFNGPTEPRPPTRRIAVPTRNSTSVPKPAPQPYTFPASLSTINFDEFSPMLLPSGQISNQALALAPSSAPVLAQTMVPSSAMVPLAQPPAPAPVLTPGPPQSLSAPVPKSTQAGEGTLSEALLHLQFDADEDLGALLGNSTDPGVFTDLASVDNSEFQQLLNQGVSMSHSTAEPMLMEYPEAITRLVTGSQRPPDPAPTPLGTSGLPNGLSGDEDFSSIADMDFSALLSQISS

With `C=C1C(=O)O[C@H]2[C@H]1C[C@@H](OC(=O)/C(C)=C\C)[C@@](C)(O)[C@@]13O[C@@H]1[C@@H]1O[C@]1(C)[C@H]23`, the result in data set [1], in [2] and in data set [3] was Active. Further, the inhibition result in [4], in [5], in data set [6], in data set [7] and in data set [9] was “Active” throughout. Further, in data set [8], the pIC50 was 5.85. The Activity entry in [10] was “Non-Toxic”.
Consider `C=C(C)C(=O)O[C@@H]1C[C@H]2C(=C)C(=O)O[C@@H]2[C@H]2[C@](C)(O)[C@@H](Cl)[C@@H]3O[C@@]32[C@]1(C)O`, for which the pIC50 in data set [8] is 5.01.
Same read-out and setting: for `C=C1C(=O)O[C@H]2[C@H]1C[C@@H](OC(=O)C=C(C)C)[C@@](C)(O)[C@@]13O[C@@H]1[C@@H]1O[C@]1(C)[C@H]23` the value was 5.32.
On to `C=C1C(=O)O[C@H]2[C@H]1CC[C@@](C)(O)[C@]13O[C@H]1[C@@H](O)[C@](C)(O)[C@H]23`, for which, in data set [8], the pIC50 was 4.67.
With `C=C1C(=O)O[C@H]2[C@H]1C[C@@H](OC(=O)/C(C)=C\C)[C@@](C)(O)[C@]13O[C@H]1[C@H]1O[C@@]1(C)[C@H]23`, the pIC50 in data set [8] was 5.40.
Still for that read-out and setting: under `C=C1C(=O)O[C@H]2[C@H]1C[C@@H](OC(=O)/C(C)=C\C)[C@@](C)(O)[C@]13O[C@H]1[C@@H](O)[C@@](C)(O)[C@H]23` stands 5.15; under `C=C1C(=O)O[C@H]2[C@@H]1[C@@H](OC(=O)/C(C)=C/C)C[C@@](C)(O)[C@@]13C=C[C@@](C)(OO1)[C@H]23`, 5.47.
Same read-out and setting: under `C=C1C(=O)O[C@H]2[C@H]1C[C@@H](OC(=O)/C(C)=C/C)[C@@](C)(O)[C@@]13O[C@@H]1[C@@H]1O[C@]1(C)[C@H]23` stands 5.41.
Consider `C=C1C(=O)O[C@H]2[C@H]1CC[C@@](C)(O)[C@]13C=C[C@](C)([C@@H]21)[C@]1(C3)C(=O)O[C@H]2[C@H]1CC[C@@](C)(O)[C@]13O[C@H]1[C@@H](O)[C@](C)(O)[C@H]23`, for which, in data set [8], the pIC50 is less than 4.30.
On the same count and under the same terms, under `C=C1C(=O)O[C@H]2[C@@H]1[C@@H](OC(=O)C=C(C)C)C[C@@](C)(O)[C@@]13C=C[C@@](C)(OO1)[C@H]23` stands 5.14.
On the same count and under the same terms, for `CNC(=N)NCCC[C@H](N)C(=O)O` [TILARGININE] the value was 4.59; for `C=C1C(=O)O[C@H]2[C@H]1C[C@@H](OC(=O)/C(C)=C/C)[C@@](C)(O)[C@]13O[C@H]1[C@H]1O[C@@]1(C)[C@H]23`, 5.20; for `C=C1C(=O)O[C@H]2[C@H]1CC[C@@](C)(O)[C@]13C=C[C@](C)([C@@H]21)[C@]1(C3)C(=O)O[C@H]2[C@H]1CC[C@@](C)(O)[C@]13O[C@H]1[C@@H](O)[C@@](C)(O)[C@H]23`, less than 4.30.

One may read the pIC50 as −log10 of the IC50, conventionally taken in molar units.

The values above are taken from ChEMBL document CHEMBL4138290, “Highly Oxidized Guaianolide Sesquiterpenoids with Potential Anti-inflammatory Activity from Chrysanthemum indicum” (J Nat Prod, 2018).
